Test results published in ChEMBL document CHEMBL4177526, “Discovery and structure activity relationship of the first potent cryptosporidium FIKK kinase inhibitor” (Bioorg Med Chem, 2017).

Key:
[1] = Inhibition of Cryptosporidium parvum CDPK1 using PLARTLSVAGLPGKK peptide as substrate by NADH coupled LDH-PK ATPase assay
Method in brief: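 NADH-coupled LDH-PK ATPase read-out with 1.2 nM recombinant CpCDPK1, 0.25 mM ATP, 0.1 mM Syntide 2.0 peptide and 2 mM CaCl2. Inhibitors were made as 10 mM DMSO stocks and tested in 2-fold serial dilutions. IC50 is the average of triplicate experiments.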

Cryptosporidium parvum = assay: Inhibition of recombinant Cryptosporidium parvum FIKK assessed as change in melting temperature at 50 uM by differential static light scattering method
[2] = system: Ribosomal protein S6 kinase beta-1 (Homo sapiens), P23443 [T412E]; assay: Inhibition of human S6K1 T412E mutant (1 to 421 residues) assessed as residual activity at 500 nM in presence of 33P-ATP by filter binding assay relative to control
[3] = target: Homeodomain-interacting protein kinase 2 (Homo sapiens) (UniProt Q9H2X6); assay: Inhibition of human HIPK2 (165 to 564 residues) assessed as residual activity at 500 nM in presence of 33P-ATP by filter binding assay relative to control
[4] = target: Mitogen-activated protein kinase 15 (Homo sapiens) (UniProt Q8TD08); assay: Inhibition of human ERK8 (2 to 544 residues) assessed as residual activity at 500 nM in presence of 33P-ATP by filter binding assay relative to control
[5] = target: Serine/threonine-protein kinase N2 (Homo sapiens) (UniProt Q16513); assay: Inhibition of human PRK2 (501 to 984 residues) assessed as residual activity at 500 nM in presence of 33P-ATP by filter binding assay relative to control
[6] = target: Mitogen-activated protein kinase kinase kinase 1 (Homo sapiens) (UniProt Q13233); assay: Inhibition of human MEKK1 (877 to 1563 residues) assessed as residual activity at 500 nM in presence of 33P-ATP by filter binding assay relative to control
[7] = target: cAMP-dependent protein kinase catalytic subunit alpha (Homo sapiens) (UniProt P17612); assay: Inhibition of human PKAalpha (2 to 351 residues) assessed as residual activity at 500 nM in presence of 33P-ATP by filter binding assay relative to control
[8] = target: Casein kinase I isoform gamma-2 (Homo sapiens) (UniProt P78368); assay: Inhibition of human CK1gamma2 (1 to 415 residues) assessed as residual activity at 500 nM in presence of 33P-ATP by filter binding assay relative to control
[9] = target: Eukaryotic translation initiation factor 2-alpha kinase 3 (Homo sapiens) (UniProt Q9NZJ5); assay: Inhibition of human EIF2AK3 (536 to 1116 residues) assessed as residual activity at 500 nM in presence of 33P-ATP by filter binding assay relative to control
[10] = target: Ephrin type-B receptor 1 (Homo sapiens) (UniProt P54762); assay: Inhibition of human EPHB1 (565 to 984 residues) assessed as residual activity at 500 nM in presence of 33P-ATP by filter binding assay relative to control
[11] = target: Serine/threonine-protein kinase 3 (Homo sapiens) (UniProt Q13188); assay: Inhibition of human MST2 (2 to 491 residues) assessed as residual activity at 500 nM in presence of 33P-ATP by filter binding assay relative to control
[12] = target: Serine/threonine-protein kinase Nek6 (Homo sapiens) (UniProt Q9HC98); assay: Inhibition of human NEK6 (8 to 313 residues) assessed as residual activity at 500 nM in presence of 33P-ATP by filter binding assay relative to control
[13] = target: Mitogen-activated protein kinase kinase kinase 5 (Homo sapiens) (UniProt Q99683); assay: Inhibition of human ASK1 (670 to 950 residues) assessed as residual activity at 500 nM in presence of 33P-ATP by filter binding assay relative to control
[14] = target: Tyrosine-protein kinase BTK (Homo sapiens) (UniProt Q06187); assay: Inhibition of human BTK (2 to 659 residues) assessed as residual activity at 500 nM in presence of 33P-ATP by filter binding assay relative to control
[15] = target: Proto-oncogene tyrosine-protein kinase Src (Homo sapiens) (UniProt P12931); assay: Inhibition of human SRC (1 to 536 residues) assessed as residual activity at 500 nM in presence of 33P-ATP by filter binding assay relative to control
[16] = target: Mitogen-activated protein kinase 7 (Homo sapiens) (UniProt Q13164); assay: Inhibition of human ERK5 (1 to 816 residues) assessed as residual activity at 500 nM in presence of 33P-ATP by filter binding assay relative to control
[17] = target: Serine/threonine-protein kinase TAO1 (Homo sapiens) (UniProt Q7L7X3); assay: Inhibition of human TAO1 (1 to 356 residues) assessed as residual activity at 500 nM in presence of 33P-ATP by filter binding assay relative to control
[18] = target: Tyrosine-protein kinase SYK (Homo sapiens) (UniProt P43405); assay: Inhibition of human SYK (1 to 635 residues) assessed as residual activity at 500 nM in presence of 33P-ATP by filter binding assay relative to control
[19] = target: Maternal embryonic leucine zipper kinase (Homo sapiens) (UniProt Q14680); assay: Inhibition of human MELK (2 to 651 residues) assessed as residual activity at 500 nM in presence of 33P-ATP by filter binding assay relative to control
[20] = target: Ephrin type-B receptor 3 (Homo sapiens) (UniProt P54753); assay: Inhibition of human EPHB3 (565 to 984 residues) assessed as residual activity at 500 nM in presence of 33P-ATP by filter binding assay relative to control
[21] = target: Proto-oncogene tyrosine-protein kinase LCK (Mus musculus) (UniProt P06240); assay: Inhibition of mouse LCK (2 to 509 residues) assessed as residual activity at 500 nM in presence of 33P-ATP by filter binding assay relative to control
[22] = target: Serine/threonine-protein kinase TBK1 (Homo sapiens) (UniProt Q9UHD2); assay: Inhibition of human TBK1 (1 to 729 residues) assessed as residual activity at 500 nM in presence of 33P-ATP by filter binding assay relative to control
[23] = target: Misshapen-like kinase 1 (Homo sapiens) (UniProt Q8N4C8); assay: Inhibition of human MINK1 (1 to 320 residues) assessed as residual activity at 500 nM in presence of 33P-ATP by filter binding assay relative to control
[24] = Ratio of EC50 for antiparasitic activity against Cryptosporidium parvum Iowa oocysts infected in human HCT8 cells to IC50 for Cryptosporidium parvum CDPK1; assay type: functional
[25] = target: serine/threonine-protein kinase D1 (Homo sapiens) (UniProt Q15139); assay: Inhibition of human PKD1 (2 to 912 residues) assessed as residual activity at 500 nM in presence of 33P-ATP by filter binding assay relative to control
serine/threonine-protein kinase D1 (Homo sapiens), sequence (Q15139 whole entry, looked up, the tested form may be a part): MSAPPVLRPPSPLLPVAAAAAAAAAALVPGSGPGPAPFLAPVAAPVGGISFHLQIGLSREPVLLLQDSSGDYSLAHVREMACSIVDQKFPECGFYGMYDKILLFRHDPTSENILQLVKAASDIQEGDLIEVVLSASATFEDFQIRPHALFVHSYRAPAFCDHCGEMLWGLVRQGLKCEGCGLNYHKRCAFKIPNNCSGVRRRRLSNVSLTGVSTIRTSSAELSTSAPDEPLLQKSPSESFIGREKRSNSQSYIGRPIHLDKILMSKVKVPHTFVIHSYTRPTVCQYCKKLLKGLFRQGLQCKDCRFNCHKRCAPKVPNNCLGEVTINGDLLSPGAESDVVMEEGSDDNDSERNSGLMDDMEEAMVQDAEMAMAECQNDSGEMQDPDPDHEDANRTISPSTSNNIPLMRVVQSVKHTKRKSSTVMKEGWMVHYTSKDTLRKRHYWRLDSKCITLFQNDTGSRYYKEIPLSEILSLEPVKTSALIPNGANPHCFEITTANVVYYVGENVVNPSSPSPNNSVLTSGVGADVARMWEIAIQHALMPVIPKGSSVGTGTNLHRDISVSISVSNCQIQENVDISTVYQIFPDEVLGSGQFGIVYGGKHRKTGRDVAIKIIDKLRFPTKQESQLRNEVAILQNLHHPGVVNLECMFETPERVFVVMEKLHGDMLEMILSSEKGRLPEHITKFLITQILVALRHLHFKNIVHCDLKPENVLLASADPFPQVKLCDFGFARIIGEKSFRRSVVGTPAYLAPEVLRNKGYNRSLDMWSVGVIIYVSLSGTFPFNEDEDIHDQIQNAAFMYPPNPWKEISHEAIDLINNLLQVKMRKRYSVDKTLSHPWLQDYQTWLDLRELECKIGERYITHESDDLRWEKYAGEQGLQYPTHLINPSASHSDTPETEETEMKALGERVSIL

Homeodomain-interacting protein kinase 2 (Homo sapiens), sequence (Q9H2X6 whole entry, looked up, the tested form may be a part): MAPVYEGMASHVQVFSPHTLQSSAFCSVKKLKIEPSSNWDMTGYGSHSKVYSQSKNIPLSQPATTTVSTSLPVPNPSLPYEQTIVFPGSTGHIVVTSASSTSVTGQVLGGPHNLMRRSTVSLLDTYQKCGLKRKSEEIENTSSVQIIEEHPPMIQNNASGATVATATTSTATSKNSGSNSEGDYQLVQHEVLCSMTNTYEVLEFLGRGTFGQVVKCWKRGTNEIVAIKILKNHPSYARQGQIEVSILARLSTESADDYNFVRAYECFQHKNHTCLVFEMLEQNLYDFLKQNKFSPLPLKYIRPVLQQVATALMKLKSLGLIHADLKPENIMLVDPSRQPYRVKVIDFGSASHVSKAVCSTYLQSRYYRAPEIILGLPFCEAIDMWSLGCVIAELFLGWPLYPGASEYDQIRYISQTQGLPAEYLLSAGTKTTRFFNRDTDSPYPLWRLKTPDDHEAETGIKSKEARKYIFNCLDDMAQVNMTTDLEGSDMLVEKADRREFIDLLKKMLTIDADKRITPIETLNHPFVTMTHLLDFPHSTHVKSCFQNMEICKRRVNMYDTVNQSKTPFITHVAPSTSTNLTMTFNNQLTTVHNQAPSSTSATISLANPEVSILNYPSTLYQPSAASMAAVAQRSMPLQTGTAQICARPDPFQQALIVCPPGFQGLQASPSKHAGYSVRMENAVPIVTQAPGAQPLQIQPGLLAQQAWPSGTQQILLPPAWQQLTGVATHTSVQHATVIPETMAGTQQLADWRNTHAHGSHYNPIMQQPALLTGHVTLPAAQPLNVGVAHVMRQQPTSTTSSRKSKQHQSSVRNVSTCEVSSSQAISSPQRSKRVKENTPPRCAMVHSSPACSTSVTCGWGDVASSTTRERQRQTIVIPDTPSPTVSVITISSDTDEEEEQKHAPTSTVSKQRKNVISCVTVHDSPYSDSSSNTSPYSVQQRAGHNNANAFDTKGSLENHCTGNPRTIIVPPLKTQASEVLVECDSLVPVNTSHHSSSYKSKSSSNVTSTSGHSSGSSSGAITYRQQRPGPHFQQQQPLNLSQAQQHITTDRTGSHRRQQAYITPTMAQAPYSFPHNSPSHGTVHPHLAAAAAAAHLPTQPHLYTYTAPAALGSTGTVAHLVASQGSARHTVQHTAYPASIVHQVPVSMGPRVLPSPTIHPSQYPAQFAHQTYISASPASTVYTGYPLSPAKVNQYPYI
Serine/threonine-protein kinase TAO1 (Homo sapiens), sequence (Q7L7X3 whole entry, the tested form may be a part): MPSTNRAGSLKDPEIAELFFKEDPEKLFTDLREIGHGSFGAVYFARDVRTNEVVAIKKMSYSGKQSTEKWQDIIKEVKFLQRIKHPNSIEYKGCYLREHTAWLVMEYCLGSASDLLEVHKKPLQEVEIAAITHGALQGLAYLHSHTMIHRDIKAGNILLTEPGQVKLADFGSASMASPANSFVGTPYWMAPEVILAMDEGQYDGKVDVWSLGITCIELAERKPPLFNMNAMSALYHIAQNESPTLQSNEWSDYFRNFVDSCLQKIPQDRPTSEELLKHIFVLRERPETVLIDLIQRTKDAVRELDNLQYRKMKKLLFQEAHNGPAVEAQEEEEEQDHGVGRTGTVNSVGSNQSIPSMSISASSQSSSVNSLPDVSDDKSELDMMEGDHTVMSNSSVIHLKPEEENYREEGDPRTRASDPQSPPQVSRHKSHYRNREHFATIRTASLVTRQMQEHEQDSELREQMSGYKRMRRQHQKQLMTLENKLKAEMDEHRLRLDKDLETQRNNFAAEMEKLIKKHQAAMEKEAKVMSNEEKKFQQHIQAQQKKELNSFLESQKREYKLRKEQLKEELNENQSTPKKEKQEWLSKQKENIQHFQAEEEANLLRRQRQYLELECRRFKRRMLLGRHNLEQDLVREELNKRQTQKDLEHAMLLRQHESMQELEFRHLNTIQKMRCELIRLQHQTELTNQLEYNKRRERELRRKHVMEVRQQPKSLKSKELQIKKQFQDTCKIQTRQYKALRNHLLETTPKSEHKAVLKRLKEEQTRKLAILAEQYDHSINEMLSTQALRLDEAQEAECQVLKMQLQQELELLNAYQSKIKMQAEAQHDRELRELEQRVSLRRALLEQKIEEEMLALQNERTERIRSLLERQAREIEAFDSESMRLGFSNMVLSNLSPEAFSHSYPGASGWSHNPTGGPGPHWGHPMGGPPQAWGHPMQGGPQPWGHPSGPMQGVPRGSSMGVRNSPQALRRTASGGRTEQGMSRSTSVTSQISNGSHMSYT
Ephrin type-B receptor 3 (Homo sapiens), sequence (P54753 whole entry, the tested form may be a part): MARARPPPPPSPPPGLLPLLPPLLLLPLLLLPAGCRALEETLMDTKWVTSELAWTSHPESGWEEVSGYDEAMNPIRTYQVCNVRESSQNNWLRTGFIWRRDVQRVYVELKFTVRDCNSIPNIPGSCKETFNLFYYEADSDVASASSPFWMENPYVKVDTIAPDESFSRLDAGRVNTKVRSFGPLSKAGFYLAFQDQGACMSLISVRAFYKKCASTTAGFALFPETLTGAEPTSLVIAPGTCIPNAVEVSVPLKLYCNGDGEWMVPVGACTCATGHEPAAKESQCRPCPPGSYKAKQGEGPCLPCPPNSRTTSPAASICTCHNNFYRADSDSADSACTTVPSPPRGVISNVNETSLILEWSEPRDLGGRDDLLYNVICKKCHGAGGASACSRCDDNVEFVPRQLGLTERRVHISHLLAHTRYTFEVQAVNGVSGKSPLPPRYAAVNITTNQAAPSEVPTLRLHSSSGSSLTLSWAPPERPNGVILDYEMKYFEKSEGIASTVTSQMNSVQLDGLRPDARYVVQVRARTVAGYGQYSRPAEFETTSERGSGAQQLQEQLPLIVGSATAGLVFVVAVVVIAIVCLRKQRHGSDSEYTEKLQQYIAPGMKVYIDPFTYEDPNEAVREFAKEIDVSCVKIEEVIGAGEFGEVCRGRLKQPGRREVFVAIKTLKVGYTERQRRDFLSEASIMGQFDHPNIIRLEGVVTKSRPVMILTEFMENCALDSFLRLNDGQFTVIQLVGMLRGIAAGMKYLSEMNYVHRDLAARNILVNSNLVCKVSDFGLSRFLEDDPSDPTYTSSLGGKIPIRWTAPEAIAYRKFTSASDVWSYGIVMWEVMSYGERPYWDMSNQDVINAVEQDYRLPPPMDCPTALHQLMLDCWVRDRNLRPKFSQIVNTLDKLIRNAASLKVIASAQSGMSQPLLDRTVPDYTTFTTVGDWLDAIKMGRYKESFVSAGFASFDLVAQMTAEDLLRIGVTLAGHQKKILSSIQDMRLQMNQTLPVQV
Mitogen-activated protein kinase 15 (Homo sapiens), sequence (Q8TD08 whole entry, the tested form may be a part): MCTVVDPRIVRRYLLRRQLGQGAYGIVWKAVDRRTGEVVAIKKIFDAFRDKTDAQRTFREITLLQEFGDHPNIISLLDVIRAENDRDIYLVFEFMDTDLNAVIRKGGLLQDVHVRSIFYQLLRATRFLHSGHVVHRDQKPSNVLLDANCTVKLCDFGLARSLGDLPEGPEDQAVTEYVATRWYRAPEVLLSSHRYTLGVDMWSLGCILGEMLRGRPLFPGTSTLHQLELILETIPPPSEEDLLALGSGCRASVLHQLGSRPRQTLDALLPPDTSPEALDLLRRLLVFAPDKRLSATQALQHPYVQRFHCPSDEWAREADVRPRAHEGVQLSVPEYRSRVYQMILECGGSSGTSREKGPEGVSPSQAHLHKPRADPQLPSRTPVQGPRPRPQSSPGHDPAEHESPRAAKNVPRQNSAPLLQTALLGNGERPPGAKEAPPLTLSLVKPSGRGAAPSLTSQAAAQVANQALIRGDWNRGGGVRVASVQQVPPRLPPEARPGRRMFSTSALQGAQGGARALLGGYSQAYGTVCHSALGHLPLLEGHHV
Casein kinase I isoform gamma-2 (Homo sapiens), sequence (P78368 whole entry, looked up, the tested form may be a part, canonical isoform): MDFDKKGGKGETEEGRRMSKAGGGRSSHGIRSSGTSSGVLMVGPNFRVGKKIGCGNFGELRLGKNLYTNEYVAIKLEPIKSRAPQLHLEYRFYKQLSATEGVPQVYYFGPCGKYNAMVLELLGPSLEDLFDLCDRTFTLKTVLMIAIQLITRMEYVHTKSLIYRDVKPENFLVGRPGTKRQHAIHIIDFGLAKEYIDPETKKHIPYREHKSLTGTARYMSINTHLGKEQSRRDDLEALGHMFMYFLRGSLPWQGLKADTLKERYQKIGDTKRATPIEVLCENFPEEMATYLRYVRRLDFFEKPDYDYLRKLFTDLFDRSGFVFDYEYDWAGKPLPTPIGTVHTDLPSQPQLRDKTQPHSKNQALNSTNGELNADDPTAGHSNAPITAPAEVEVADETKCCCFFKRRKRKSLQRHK

Cc1cccc(-c2nc(N)sc2-c2ccc3ncccc3n2)c1
IC50 [1]: 190 nM
ΔTm (Cryptosporidium parvum): 5.2 °C
Activity [2]: 136%
Activity [3]: 131%
Activity [4]: 123%
Activity [5]: 121%
Activity [6]: 119%
Activity [7]: 115%
Activity [8]: 113%
Activity [9]: 112%
Activity [10]: 110%
Activity [11]: 109%
Activity [12]: 108%
Activity [13]: 106%
Activity [14]: 105%
Activity [15]: 105%
Activity [16]: 100%
Activity [17]: 99%
Activity [18]: 95%
Activity [19]: 91%
Activity [20]: 89%
Activity [21]: 85%
Activity [22]: 77%
Activity [23]: 74%
Ratio [24]: 14
Activity [25]: 9%
